From ChEMBL document CHEMBL1933017, “Synthesis and biological evaluation of some thiazolidinones as antimicrobial agents” (2012)
In brackets after ≈: the same amount, converted by molar mass.

Key:
Proteus vulgaris [1] = experiment: Antibacterial activity against Proteus vulgaris at 100 ug/disc after 24 hrs by disc diffusion method; format: functional; details: read-out: DIZ
Summary of the method: (§1)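 Paper disc diffusion on autoclaved Mueller-Hinton agar poured 5 mm deep. Agar was swab-inoculated with 10⁵ CFU/mL suspension (0.5 McFarland). Discs 6.25 mm across were soaked in compound solution in DMSO (3.12–100 µg/mL) and plates incubated 24 h at (37 ± 1) °C. Read-out was inhibition zone (mm). DMSO control disc; ciprofloxacin or ketoconazole reference, 100 µg/disc. Mean of three independent experiments.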

Shigella flexneri [2] = experiment: Antibacterial activity against Shigella flexneri at 100 ug/disc after 24 hrs by disc diffusion method; format: functional; details: read-out: DIZ; summary of the method: as §1
Staphylococcus aureus [3] = experiment: Antibacterial activity against Staphylococcus aureus after 24 hrs by agar streak dilution method; format: functional
Summary of the method: (§2)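 MIC by agar streak dilution. Graded amounts of DMSO stock (100 μg/mL) were mixed into molten sterile nutrient agar and poured 4–5 mm deep. Serial concentrations spanned 3.12–100 µg/mL. Plates were inoculated with about 10⁵ CFU/mL of bacterial suspension and incubated at (37 ± 1) °C for 24 h. Each value is the mean of three independent experiments.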

Bacillus cereus [4] = experiment: Antibacterial activity against Bacillus cereus after 24 hrs by agar streak dilution method; format: functional; summary of the method: as §2
Escherichia coli [5] = experiment: Antibacterial activity against Escherichia coli after 24 hrs by agar streak dilution method; format: functional; summary of the method: as §2
Pseudomonas aeruginosa [6] = experiment: Antibacterial activity against Pseudomonas aeruginosa […] after 24 hrs by agar streak dilution method; format: functional
Klebsiella pneumoniae [7] = experiment: Antibacterial activity against Klebsiella pneumoniae […] after 24 hrs by agar streak dilution method; format: functional
Salmonella typhi [8] = experiment: Antibacterial activity against Salmonella Typhi after 24 hrs by agar streak dilution method; format: functional, Salmonella enterica subsp. enterica serovar Typhi; details: Salmonella enterica
Summary of the method: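 Agar streak dilution: DMSO stock (100 µg/mL) graded into molten sterile nutrient agar, poured 4–5 mm deep and solidified. Plates carry serial dilutions spanning 3.12–100 µg/mL. Applied ~10⁵ CFU/mL suspension, then incubated 24 h at (37 ± 1) °C. MIC read as the lowest inhibitory concentration; each value is the mean of three independent experiments.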

Proteus vulgaris [9] = experiment: Antibacterial activity against Proteus vulgaris after 24 hrs by agar streak dilution method; format: functional; summary of the method: as §2
Shigella flexneri [10] = experiment: Antibacterial activity against Shigella flexneri after 24 hrs by agar streak dilution method; format: functional; summary of the method: as §2
Aspergillus niger [11] = experiment: Antifungal activity against Aspergillus niger after 48 hrs by agar streak dilution method; format: functional
Summary of the method: (§3)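 Fungal MIC by agar streak dilution on Sabouraud dextrose agar, poured 4–5 mm deep. Compound from a DMSO stock (100 μg/mL) was incorporated at serial concentrations of 3.12–100 µg/mL. Plates were inoculated with about 10⁵ CFU/mL of suspension and incubated at (37 ± 1) °C for 48 h. Each value is the mean of three independent experiments.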

Aspergillus fumigatus [12] = experiment: Antifungal activity against Aspergillus fumigatus after 48 hrs by agar streak dilution method; format: functional; summary of the method: as §3
Aspergillus clavatus [13] = experiment: Antifungal activity against Aspergillus clavatus after 48 hrs by agar streak dilution method; format: functional; summary of the method: as §3
Candida albicans [14] = experiment: Antifungal activity against Candida albicans after 48 hrs by agar streak dilution method; format: functional; summary of the method: as §3
Aspergillus niger [15] = experiment: Antifungal activity against Aspergillus niger at 100 ug/disc after 24 hrs by disc diffusion method; format: functional; details: read-out: DIZ; summary of the method: as §1
Aspergillus fumigatus [16] = experiment: Antifungal activity against Aspergillus fumigatus at 100 ug/disc after 24 hrs by disc diffusion method; format: functional; details: read-out: DIZ; summary of the method: as §1
Aspergillus clavatus [17] = experiment: Antifungal activity against Aspergillus clavatus at 100 ug/disc after 24 hrs by disc diffusion method; format: functional; details: read-out: DIZ; summary of the method: as §1
Candida albicans [18] = experiment: Antifungal activity against Candida albicans at 100 ug/disc after 24 hrs by disc diffusion method; format: functional; details: read-out: DIZ; summary of the method: as §1
Staphylococcus aureus [19] = experiment: Antibacterial activity against Staphylococcus aureus at 100 ug/disc after 24 hrs by disc diffusion method; format: functional; details: read-out: DIZ; summary of the method: as §1
Bacillus cereus [20] = experiment: Antibacterial activity against Bacillus cereus at 100 ug/disc after 24 hrs by disc diffusion method; format: functional; details: read-out: DIZ; summary of the method: as §1
Escherichia coli [21] = experiment: Antibacterial activity against Escherichia coli at 100 ug/disc after 24 hrs by disc diffusion method; format: functional; details: read-out: DIZ; summary of the method: as §1
Pseudomonas aeruginosa [22] = experiment: Antibacterial activity against Pseudomonas aeruginosa at 100 ug/disc after 24 hrs by disc diffusion method; format: functional; details: read-out: DIZ; summary of the method: as §1
Klebsiella pneumoniae [23] = experiment: Antibacterial activity against Klebsiella pneumoniae at 100 ug/disc after 24 hrs by disc diffusion method; format: functional; details: read-out: DIZ; summary of the method: as §1
Salmonella typhi [24] = experiment: Antibacterial activity against Salmonella Typhi at 100 ug/disc after 24 hrs by disc diffusion method; format: functional, Salmonella enterica subsp. enterica serovar Typhi; details: Salmonella enterica, read-out: DIZ
Summary of the method: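 Paper disc diffusion on Mueller-Hinton agar poured 5 mm deep; 10⁵ CFU/mL suspension (0.5 McFarland) swabbed over surface. 6.25 mm filter paper discs soaked in compound in DMSO, incubated 24 h at (37 ± 1) °C; inhibition zone diameter in mm. DMSO disc as blank; ciprofloxacin 100 µg/disc as reference. Mean of three independent experiments.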

CCN1CCN(CC2SC(c3ccccc3Br)N(c3ccc(Nc4nc(Oc5cc(=O)n(C)c6ccccc56)nc(N(C)C)n4)cc3)C2=O)CC1 (stereo unspecified)
zone of inhibition at 100 µg/disc (Proteus vulgaris [1]): 15 mm | zone of inhibition at 100 µg/disc (Shigella flexneri [2]): 11 mm | MIC (Staphylococcus aureus [3]): 100 µg/mL (≈ 130 µM) | MIC (Bacillus cereus [4]): 100 µg/mL (≈ 130 µM) | MIC (Escherichia coli [5]): 100 µg/mL (≈ 130 µM) | MIC (Pseudomonas aeruginosa [6]): 100 µg/mL (≈ 130 µM) | MIC (Klebsiella pneumoniae [7]): 100 µg/mL (≈ 130 µM) | MIC (Salmonella typhi [8]): 100 µg/mL (≈ 130 µM) | MIC (Proteus vulgaris [9]): 100 µg/mL (≈ 130 µM) | MIC (Shigella flexneri [10]): 100 µg/mL (≈ 130 µM) | MIC (Aspergillus niger [11]): 100 µg/mL (≈ 130 µM) | MIC (Aspergillus fumigatus [12]): 100 µg/mL (≈ 130 µM) | MIC (Aspergillus clavatus [13]): 100 µg/mL (≈ 130 µM) | MIC (Candida albicans [14]): 100 µg/mL (≈ 130 µM) | zone of inhibition at 100 µg/disc (Aspergillus niger [15]): < 10 mm | zone of inhibition at 100 µg/disc (Aspergillus fumigatus [16]): < 10 mm | zone of inhibition at 100 µg/disc (Aspergillus clavatus [17]): 13 mm | zone of inhibition at 100 µg/disc (Candida albicans [18]): < 10 mm | zone of inhibition at 100 µg/disc (Staphylococcus aureus [19]): < 10 mm | zone of inhibition at 100 µg/disc (Bacillus cereus [20]): 13 mm | zone of inhibition at 100 µg/disc (Escherichia coli [21]): < 10 mm | zone of inhibition at 100 µg/disc (Pseudomonas aeruginosa [22]): 14 mm | zone of inhibition at 100 µg/disc (Klebsiella pneumoniae [23]): 12 mm | zone of inhibition at 100 µg/disc (Salmonella typhi [24]): 12 mm

CCN1CCN(CC2SC(c3ccccc3C(=O)O)N(c3ccc(Nc4nc(Oc5cc(=O)n(C)c6ccccc56)nc(N(C)C)n4)cc3)C2=O)CC1 (stereo unspecified)
zone of inhibition at 100 µg/disc (Proteus vulgaris [1]): 12 mm | zone of inhibition at 100 µg/disc (Shigella flexneri [2]): 15 mm | MIC (Staphylococcus aureus [3]): 100 µg/mL (≈ 136 µM) | MIC (Bacillus cereus [4]): 50 µg/mL (≈ 67.9 µM) | MIC (Escherichia coli [5]): 50 µg/mL (≈ 67.9 µM) | MIC (Pseudomonas aeruginosa [6]): 100 µg/mL (≈ 136 µM) | MIC (Klebsiella pneumoniae [7]): 50 µg/mL (≈ 67.9 µM) | MIC (Salmonella typhi [8]): 100 µg/mL (≈ 136 µM) | MIC (Proteus vulgaris [9]): 100 µg/mL (≈ 136 µM) | MIC (Shigella flexneri [10]): 100 µg/mL (≈ 136 µM) | MIC (Aspergillus niger [11]): 100 µg/mL (≈ 136 µM) | MIC (Aspergillus fumigatus [12]): 100 µg/mL (≈ 136 µM) | MIC (Aspergillus clavatus [13]): 100 µg/mL (≈ 136 µM) | MIC (Candida albicans [14]): 100 µg/mL (≈ 136 µM) | zone of inhibition at 100 µg/disc (Aspergillus niger [15]): 15 mm | zone of inhibition at 100 µg/disc (Aspergillus fumigatus [16]): 11 mm | zone of inhibition at 100 µg/disc (Aspergillus clavatus [17]): 17 mm | zone of inhibition at 100 µg/disc (Candida albicans [18]): 17 mm | zone of inhibition at 100 µg/disc (Staphylococcus aureus [19]): 21 mm | zone of inhibition at 100 µg/disc (Bacillus cereus [20]): 21 mm | zone of inhibition at 100 µg/disc (Escherichia coli [21]): 18 mm | zone of inhibition at 100 µg/disc (Pseudomonas aeruginosa [22]): 13 mm | zone of inhibition at 100 µg/disc (Klebsiella pneumoniae [23]): 16 mm | zone of inhibition at 100 µg/disc (Salmonella typhi [24]): 13 mm

CCN1CCN(CC2SC(c3ccc(C(=O)O)cc3)N(c3ccc(Nc4nc(Oc5cc(=O)n(C)c6ccccc56)nc(N(C)C)n4)cc3)C2=O)CC1 (stereo unspecified)
zone of inhibition at 100 µg/disc (Proteus vulgaris [1]): 25 mm | zone of inhibition at 100 µg/disc (Shigella flexneri [2]): 27 mm | MIC (Staphylococcus aureus [3]): 25 µg/mL (≈ 34 µM) | MIC (Bacillus cereus [4]): 12.5 µg/mL (≈ 17 µM) | MIC (Escherichia coli [5]): 6.25 µg/mL (≈ 8.49 µM) | MIC (Pseudomonas aeruginosa [6]): 25 µg/mL (≈ 34 µM) | MIC (Klebsiella pneumoniae [7]): 12.5 µg/mL (≈ 17 µM) | MIC (Salmonella typhi [8]): 50 µg/mL (≈ 67.9 µM) | MIC (Proteus vulgaris [9]): 12.5 µg/mL (≈ 17 µM) | MIC (Shigella flexneri [10]): 6.25 µg/mL (≈ 8.49 µM) | MIC (Aspergillus niger [11]): 25 µg/mL (≈ 34 µM) | MIC (Aspergillus fumigatus [12]): 50 µg/mL (≈ 67.9 µM) | MIC (Aspergillus clavatus [13]): 50 µg/mL (≈ 67.9 µM) | MIC (Candida albicans [14]): 100 µg/mL (≈ 136 µM) | zone of inhibition at 100 µg/disc (Aspergillus niger [15]): 27 mm | zone of inhibition at 100 µg/disc (Aspergillus fumigatus [16]): 20 mm | zone of inhibition at 100 µg/disc (Aspergillus clavatus [17]): 23 mm | zone of inhibition at 100 µg/disc (Candida albicans [18]): 25 mm | zone of inhibition at 100 µg/disc (Staphylococcus aureus [19]): 26 mm | zone of inhibition at 100 µg/disc (Bacillus cereus [20]): 23 mm | zone of inhibition at 100 µg/disc (Escherichia coli [21]): 27 mm | zone of inhibition at 100 µg/disc (Pseudomonas aeruginosa [22]): 22 mm | zone of inhibition at 100 µg/disc (Klebsiella pneumoniae [23]): 26 mm | zone of inhibition at 100 µg/disc (Salmonella typhi [24]): 22 mm

CCN1CCN(CC2SC(c3ccc(OC)cc3)N(c3ccc(Nc4nc(Oc5cc(=O)n(C)c6ccccc56)nc(N(C)C)n4)cc3)C2=O)CC1 (stereo unspecified)
zone of inhibition at 100 µg/disc (Proteus vulgaris [1]): 21 mm | zone of inhibition at 100 µg/disc (Shigella flexneri [2]): 26 mm | MIC (Staphylococcus aureus [3]): 6.25 µg/mL (≈ 8.66 µM) | MIC (Bacillus cereus [4]): 6.25 µg/mL (≈ 8.66 µM) | MIC (Escherichia coli [5]): 6.25 µg/mL (≈ 8.66 µM) | MIC (Pseudomonas aeruginosa [6]): 12.5 µg/mL (≈ 17.3 µM) | MIC (Klebsiella pneumoniae [7]): 25 µg/mL (≈ 34.6 µM) | MIC (Salmonella typhi [8]): 6.25 µg/mL (≈ 8.66 µM) | MIC (Proteus vulgaris [9]): 50 µg/mL (≈ 69.3 µM) | MIC (Shigella flexneri [10]): 6.25 µg/mL (≈ 8.66 µM) | MIC (Aspergillus niger [11]): 12.5 µg/mL (≈ 17.3 µM) | MIC (Aspergillus fumigatus [12]): 12.5 µg/mL (≈ 17.3 µM) | MIC (Aspergillus clavatus [13]): 12.5 µg/mL (≈ 17.3 µM) | MIC (Candida albicans [14]): 12.5 µg/mL (≈ 17.3 µM) | zone of inhibition at 100 µg/disc (Aspergillus niger [15]): 25 mm | zone of inhibition at 100 µg/disc (Aspergillus fumigatus [16]): 27 mm | zone of inhibition at 100 µg/disc (Aspergillus clavatus [17]): 24 mm | zone of inhibition at 100 µg/disc (Candida albicans [18]): 26 mm | zone of inhibition at 100 µg/disc (Staphylococcus aureus [19]): 28 mm | zone of inhibition at 100 µg/disc (Bacillus cereus [20]): 27 mm | zone of inhibition at 100 µg/disc (Escherichia coli [21]): 27 mm | zone of inhibition at 100 µg/disc (Pseudomonas aeruginosa [22]): 25 mm | zone of inhibition at 100 µg/disc (Klebsiella pneumoniae [23]): 25 mm | zone of inhibition at 100 µg/disc (Salmonella typhi [24]): 26 mm
